Data taken from ChEMBL document CHEMBL1142080, “In vitro activities of amphotericin B, caspofungin, itraconazole, posaconazole, and voriconazole against 45 clinical isolates of zygomycetes: comparison of CLSI M38-A, Sensititre YeastOne, and the Etest” (2007).
Converted amounts (≈) assume the structure as drawn.

Tests used:
Format in all cases: functional
Absidia [1] = assay: Antifungal activity against Absidia spp after 48 hrs
Procedure, shortened: (§1)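 Broth microdilution per CLSI M38-A, with plates incubated at 35°C and read at 24 and 48 h. Final well concentrations were 0.03 to 16 µg/ml for four agents and 0.250 to 256 µg/ml for the echinocandin. The MIC was the lowest concentration giving complete growth inhibition (MIC-0). For the echinocandin, the MEC was also read as the lowest concentration showing abnormal growth. QC strains were A. flavus ATCC 204304 and A. fumigatus ATCC 204305.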

Syncephalastrum [2] = assay: Antifungal activity against Syncephalastrum spp after 24 hrs; procedure, shortened: as §1
Mucor [3] = assay: Antifungal activity against Mucor spp after 24 hrs; procedure, shortened: as §1
Rhizopus [4] = assay: Antifungal activity against Rhizopus spp after 24 hrs; procedure, shortened: as §1
Rhizopus [5] = assay: Antifungal activity against Rhizopus spp after 48 hrs; procedure, shortened: as §1
Rhizomucor [6] = assay: Antifungal activity against Rhizomucor spp after 24 hrs; procedure, shortened: as §1
Absidia [7] = assay: Antifungal activity against Absidia spp after 24 hrs; procedure, shortened: as §1
Rhizomucor [8] = assay: Antifungal activity against Rhizomucor spp after 48 hrs; procedure, shortened: as §1
Mucor [9] = assay: Antifungal activity against Mucor spp after 48 hrs; procedure, shortened: as §1
Cunninghamella [10] = assay: Antifungal activity against Cunninghamella spp after 48 hrs; procedure, shortened: as §1
Cunninghamella [11] = assay: Antifungal activity against Cunninghamella spp after 24 hrs; procedure, shortened: as §1
Syncephalastrum [12] = assay: Antifungal activity against Syncephalastrum spp after 48 hrs; procedure, shortened: as §1

SMILES | MIC50 (Absidia [1]) [µg/mL] | MIC90 (Absidia [1]) [µg/mL] | MIC50 (Syncephalastrum [2]) [µg/mL] | MIC90 (Syncephalastrum [2]) [µg/mL] | MIC50 (Mucor [3]) [µg/mL] | MIC90 (Mucor [3]) [µg/mL] | MIC50 (Rhizopus [4]) [µg/mL] | MIC90 (Rhizopus [4]) [µg/mL] | MIC50 (Rhizopus [5]) [µg/mL] | MIC90 (Rhizopus [5]) [µg/mL] | MIC50 (Rhizomucor [6]) [µg/mL] | MIC90 (Rhizomucor [6]) [µg/mL] | MIC50 (Absidia [7]) [µg/mL] | MIC90 (Absidia [7]) [µg/mL] | MIC50 (Rhizomucor [8]) [µg/mL] | MIC90 (Rhizomucor [8]) [µg/mL] | MIC50 (Mucor [9]) [µg/mL] | MIC90 (Mucor [9]) [µg/mL] | MIC50 (Cunninghamella [10]) [µg/mL] | MIC90 (Cunninghamella [10]) [µg/mL] | also measured
CCC(C)n1ncn(-c2ccc(N3CCN(c4ccc(OCC5COC(Cn6cncn6)(c6ccc(Cl)cc6Cl)O5)cc4)CC3)cc2)c1=O (stereo unspecified) [ITRACONAZOLE] | 1 (≈ 1.42 µM) | > 16 | 1 (≈ 1.42 µM) | 1 (≈ 1.42 µM) | 1 (≈ 1.42 µM) | > 16 | 1 (≈ 1.42 µM) | > 16 | 4 (≈ 5.67 µM) | > 16 | 2 (≈ 2.83 µM) | 2 (≈ 2.83 µM) | 1 (≈ 1.42 µM) | > 16 | > 16 | > 16 | 4 (≈ 5.67 µM) | > 16 | 1 (≈ 1.42 µM) | 4 (≈ 5.67 µM) | MIC50 (Cunninghamella [11]): 1 µg/mL (≈ 1.42 µM); MIC90 (Cunninghamella [11]): 4 µg/mL (≈ 5.67 µM); MIC50 (Syncephalastrum [12]): 1 µg/mL (≈ 1.42 µM); MIC90 (Syncephalastrum [12]): 8 µg/mL (≈ 11.3 µM)
C[C@@H]1[C@H](O)[C@@H](C)/C=C/C=C/C=C/C=C/C=C/C=C/C=C/[C@H](O[C@@H]2O[C@H](C)[C@@H](O)[C@H](N)[C@@H]2O)C[C@@H]2O[C@](O)(C[C@@H](O)C[C@@H](O)[C@H](O)CC[C@@H](O)C[C@@H](O)CC(=O)O[C@H]1C)C[C@H](O)[C@H]2C(=O)O [AMPHOTERICIN B] | 0.5 (≈ 0.541 µM) | 4 (≈ 4.33 µM) | 0.125 (≈ 0.135 µM) | 1 (≈ 1.08 µM) | 1 (≈ 1.08 µM) | 1 (≈ 1.08 µM) | 1 (≈ 1.08 µM) | 2 (≈ 2.16 µM) | 1 (≈ 1.08 µM) | 2 (≈ 2.16 µM) | 1 (≈ 1.08 µM) | 1 (≈ 1.08 µM) | 1 (≈ 1.08 µM) | 4 (≈ 4.33 µM) | 1 (≈ 1.08 µM) | 1 (≈ 1.08 µM) | 1 (≈ 1.08 µM) | 2 (≈ 2.16 µM) | 2 (≈ 2.16 µM) | > 16 | MIC50 (Cunninghamella [11]): 2 µg/mL (≈ 2.16 µM); MIC90 (Cunninghamella [11]): 4 µg/mL (≈ 4.33 µM); MIC50 (Syncephalastrum [12]): 0.125 µg/mL (≈ 0.135 µM); MIC90 (Syncephalastrum [12]): 2 µg/mL (≈ 2.16 µM)
C[C@@H](c1ncncc1F)[C@](O)(Cn1cncn1)c1ccc(F)cc1F [VORICONAZOLE] | > 16 | > 16 | 4 (≈ 11.5 µM) | > 16 | > 16 | > 16 | 16 (≈ 45.8 µM) | 16 (≈ 45.8 µM) | 16 (≈ 45.8 µM) | > 16 | 16 (≈ 45.8 µM) | 16 (≈ 45.8 µM) | > 16 | > 16 | > 16 | > 16 | > 16 | > 16 | > 16 | > 16 | MIC50 (Cunninghamella [11]): > 16 µg/mL; MIC90 (Cunninghamella [11]): > 16 µg/mL; MIC50 (Syncephalastrum [12]): > 16 µg/mL; MIC90 (Syncephalastrum [12]): > 16 µg/mL
CC[C@@H]([C@H](C)O)n1ncn(-c2ccc(N3CCN(c4ccc(OC[C@@H]5CO[C@@](Cn6cncn6)(c6ccc(F)cc6F)C5)cc4)CC3)cc2)c1=O [POSACONAZOLE] | 0.5 (≈ 0.713 µM) | > 16 | 0.25 (≈ 0.357 µM) | 0.5 (≈ 0.713 µM) | 0.5 (≈ 0.713 µM) | 2 (≈ 2.85 µM) | 0.5 (≈ 0.713 µM) | 0.5 (≈ 0.713 µM) | 0.5 (≈ 0.713 µM) | 1 (≈ 1.43 µM) | 0.5 (≈ 0.713 µM) | 0.5 (≈ 0.713 µM) | 0.5 (≈ 0.713 µM) | 1 (≈ 1.43 µM) | 2 (≈ 2.85 µM) | 2 (≈ 2.85 µM) | 0.5 (≈ 0.713 µM) | 2 (≈ 2.85 µM) | 0.5 (≈ 0.713 µM) | 0.5 (≈ 0.713 µM) | MIC50 (Cunninghamella [11]): 0.5 µg/mL (≈ 0.713 µM); MIC90 (Cunninghamella [11]): 0.5 µg/mL (≈ 0.713 µM); MIC50 (Syncephalastrum [12]): 0.5 µg/mL (≈ 0.713 µM); MIC90 (Syncephalastrum [12]): 0.5 µg/mL (≈ 0.713 µM)
CC[C@H](C)C[C@H](C)CCCCCCCCC(=O)N[C@H]1C[C@@H](O)[C@@H](NCCN)NC(=O)[C@@H]2[C@@H](O)CCN2C(=O)[C@H]([C@H](O)CCN)NC(=O)[C@H]([C@H](O)[C@@H](O)c2ccc(O)cc2)NC(=O)[C@@H]2C[C@@H](O)CN2C(=O)[C@H]([C@@H](C)O)NC1=O [CASPOFUNGIN] | > 256 | > 256 | 256 (≈ 234 µM) | > 256 | 256 (≈ 234 µM) | > 256 | > 256 | > 256 | > 256 | > 256 | 256 (≈ 234 µM) | 256 (≈ 234 µM) | 256 (≈ 234 µM) | > 256 | > 256 | > 256 | > 256 | > 256 | 256 (≈ 234 µM) | > 256 | minimal effective concentration (Absidia [1]; read-out: MEC): 256 µg/mL; minimal effective concentration (Syncephalastrum [2]; read-out: MEC): 8 µg/mL; minimal effective concentration (Mucor [3]; read-out: MEC): 128 µg/mL; minimal effective concentration (Rhizopus [4]; read-out: MEC): 128 µg/mL; minimal effective concentration (Rhizopus [5]; read-out: MEC): 256 µg/mL; minimal effective concentration (Rhizomucor [6]; read-out: MEC): 32 µg/mL; minimal effective concentration (Absidia [7]; read-out: MEC): 64 µg/mL; minimal effective concentration (Rhizomucor [8]; read-out: MEC): 64 µg/mL; minimal effective concentration (Cunninghamella [10]; read-out: MEC): 128 µg/mL; MIC50 (Cunninghamella [11]): 256 µg/mL (≈ 234 µM); MIC90 (Cunninghamella [11]): > 256 µg/mL; minimal effective concentration (Cunninghamella [11]; read-out: MEC): 128 µg/mL; MIC50 (Syncephalastrum [12]): 256 µg/mL (≈ 234 µM); MIC90 (Syncephalastrum [12]): > 256 µg/mL; minimal effective concentration (Syncephalastrum [12]; read-out: MEC): > 256 µg/mL
